Screening data deposited in PubChem by several laboratories.
GC-B act: GC-B (human) receptor activation | P20594 | HEK293-GC-B cells, CNP EC30, cGMP TR-FRET; 0% at EC30 CNP, 100% saturating CNP | activation, % at 10 µM | 370,000 compounds, 0.11% hits | AID 1920062;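 active = activation at 10 µM reaching about 35% in either raw or pattern-adjusted values, limit read from the data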
Target sequence (P20594 whole entry, looked up): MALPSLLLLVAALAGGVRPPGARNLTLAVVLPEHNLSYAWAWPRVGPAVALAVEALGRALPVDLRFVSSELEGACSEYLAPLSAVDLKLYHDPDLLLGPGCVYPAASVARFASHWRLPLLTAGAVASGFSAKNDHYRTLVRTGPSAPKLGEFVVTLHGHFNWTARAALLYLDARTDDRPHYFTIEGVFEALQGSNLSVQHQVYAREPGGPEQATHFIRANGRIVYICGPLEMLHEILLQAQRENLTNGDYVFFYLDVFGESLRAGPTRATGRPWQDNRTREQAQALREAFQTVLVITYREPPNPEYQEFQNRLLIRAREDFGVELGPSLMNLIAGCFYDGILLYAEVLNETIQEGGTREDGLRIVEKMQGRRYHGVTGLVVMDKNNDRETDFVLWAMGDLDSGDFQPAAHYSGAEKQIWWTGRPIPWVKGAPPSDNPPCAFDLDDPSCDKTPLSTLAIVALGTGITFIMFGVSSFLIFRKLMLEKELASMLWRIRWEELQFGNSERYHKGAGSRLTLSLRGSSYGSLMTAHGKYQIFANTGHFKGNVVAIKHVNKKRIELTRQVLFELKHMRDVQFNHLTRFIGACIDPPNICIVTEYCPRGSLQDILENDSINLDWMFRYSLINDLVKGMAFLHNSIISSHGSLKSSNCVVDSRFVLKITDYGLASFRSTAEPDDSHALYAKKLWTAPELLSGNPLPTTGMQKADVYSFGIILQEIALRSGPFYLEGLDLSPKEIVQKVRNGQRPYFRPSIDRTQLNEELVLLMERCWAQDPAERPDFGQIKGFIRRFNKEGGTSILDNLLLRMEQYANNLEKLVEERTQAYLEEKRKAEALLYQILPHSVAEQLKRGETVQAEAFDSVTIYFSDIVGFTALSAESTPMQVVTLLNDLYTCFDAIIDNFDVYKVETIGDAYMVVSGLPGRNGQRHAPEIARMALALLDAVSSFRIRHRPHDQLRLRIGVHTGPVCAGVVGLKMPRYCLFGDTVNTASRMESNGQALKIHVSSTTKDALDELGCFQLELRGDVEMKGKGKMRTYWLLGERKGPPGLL
Hep lipid drop: hepatic lipid droplet formation modulation; AML12 mouse hepatocytes, oleate lipid droplets, BODIPY imaging; inhibition, % at 6.5 µM; 240,000 compounds, 0.4% hits; AID 1656;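 active = lipid droplet intensity inhibited by at least 50%, with more than 500 cells counted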
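Material: mouse AML12 hepatocyte cell line, fixed after treatment; Timing: compound with oleate, overnight; Technique: high-content imaging of BODIPY-stained droplets and DAPI nuclei; Probe or stimulus: oleate, 100 µM final; Dosing: compound at 6.5 µM only.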
aDG glyco up: increases alpha dystroglycan glycosylation; Pro5-aDG cells, alpha-DG glycosylation AlphaScreen (IIH6); 0% Pro5, 100% B10-LARGE cell signal; activation, % at 10 µM; 360,000 compounds, 0.22% hits;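 active = activation of at least 8% versus controls, or a plate z-score of at least 8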;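 also: Pro5 are CHO cells carrying HIG-tagged alpha-DG that lacks glycosylation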
GRIN3A LBD mod: modulators (binders) of human NR3A ligand-binding domain. NR3A LBD differential scanning fluorimetry, Tm shift; 0% = protein alone, 100% = glycine-bound protein. Tm shift relative to glycine control, % at 25 µM. 340,000 compounds, 2.5% hits;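 active = melting temperature shift of at least 10% of the positive control shift, at one fixed dose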
NPR1 activator: GC-A (human) enzyme activation | HEK293 GC-A cells, cGMP TR-FRET, EC30 ANP; 0% at EC30 ANP, 100% saturating ANP | activation, % at 10 µM | 370,000 compounds, 0.14% hits | AID 1671463; in the data active = activation above about 40%
GASC-1 inh: human JMJD2C demethylase inhibition. 330,000 compounds, 0.069% hits. GST-JMJD2C(1-420) H3K9me3 demethylation, DELFIA europium. inhibition, % at 2.35 µM. Q9H3R0;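 active = more than half of a compound's replicate wells show inhibition beyond 50%, single wells judged on their own value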;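 also: signal counts dimethyl H3K9 product captured on neutravidin plate; 0% = median of DMSO wells and 100% = 0.3 times that DMSO median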
Starred values were filed as active, the others as inactive; . = no result shown. An excerpt weighted towards active compounds, which were near 3% of everything screened.

SMILES | GC-B act | Hep lipid drop | aDG glyco up | GRIN3A LBD mod | NPR1 activator | GASC-1 inh
O=C(Cc1ccc(F)cc1)Nc1nc(-c2ccc(F)cc2)cs1 | 5.2 | 28.7 | 0.4 | -2.4 | 17.3 | 5.4
CSc1cccc(NS(=O)(=O)c2ccccc2)c1 | -2.2 | 4.6 | -0.1 | 19.9* | -5.5 | -2.3
O=C1Nc2cc(C(=O)NCCN3CCCCCC3)ccc2S/C1=C\c1ccccc1 | -0.6 | -7.5 | 0.3 | -7.2 | 11.7 | -2.8
O=C(CCc1nc(-c2ccccc2F)no1)NCCN1CCOCC1 | 0.6 | . | -0.1 | 14.2* | 2.9 | 1.1
O=C(NCCc1ccccc1)Nc1cccc(Cl)c1 | 0.8 | -19.0 | 0.7 | 20.0* | -1.1 | 2.6
O=C(Nc1ccccc1C(=O)O)c1cccc(C(=O)Nc2ccccc2C(=O)O)c1 | 1.7 | -0.2 | 0.2 | 10.5* | -2.6 | 0.4
CCOc1ccc(NC2=C(Cl)C(=O)N(C3CCCCC3)C2=O)cc1 | -7.8 | 0.9 | 0.4 | 16.8* | 0.9 | 2.5
CCOC(=O)C1=C(C)N=c2s/c(=C\c3ccc(C(=O)O)cc3)c(=O)n2C1c1ccc(OC)cc1OC (stereo unspecified) | -11.8 | . | 0.0 | 429.1* | -26.8 | -9.3
CCCC1=NN2C(=N)/C(=C\c3cc(C)n(-c4cc(C)cc(C)c4)c3C)C(=O)N=C2S1 | 1.6 | 12.2 | 0.0 | 11.5* | -0.3 | 1.0
Cc1nc2ccccc2nc1N1CCCCC1 | 3.2 | . | 0.0 | 1.5 | -0.6 | .
O=C(NCc1ccc(C(=O)NC2CCCC2)cc1)c1cccc(Br)c1 | -5.8 | . | . | . | -4.4 | .
CCOc1ccccc1NC(=O)Cn1[nH]c(=O)c2ccccc2c1=O | . | -5.6 | -0.4 | . | . | -1.2
CC1(C)NC(=O)N(CC(=O)Nc2ccc(-n3cnnn3)cc2)C1=O | 3.1 | . | -0.3 | -0.5 | 1.7 | -0.7
COc1cc(C(=O)N/N=C/c2cccc(Oc3ccccc3)c2)ccc1O | -2.9 | -21.0 | -0.1 | 11.2* | -1.8 | -2.5
O=C(c1c(Cl)cccc1Cl)N1CCN(c2ncccn2)CC1 | -0.3 | . | 0.0 | -2.7 | -1.2 | 2.5
O=C(c1cc(-c2cccs2)on1)N1CCN(c2ccccc2)CC1 | -3.6 | . | -0.1 | 0.0 | 1.2 | -2.4
Nc1[nH]n(-c2ccccc2)c(=O)c1N=Nc1ccccc1 | -4.0 | 11.2 | -0.4 | -3.8 | -1.4 | 14.6
Nc1c(S(=O)(=O)c2cccs2)c2nc3ccccc3nc2n1/N=C/c1cccc(O)c1 | -5.5 | . | -0.7 | 28.2* | -3.3 | -2.8
CC1CCCN(S(=O)(=O)c2ccc(C(=O)Nc3ccccc3-c3nc4ccccc4[nH]3)cc2)C1 (stereo unspecified) | -3.0 | -3.3 | -0.2 | 34.5* | 0.7 | -2.9
Cc1ccc(C)c(N2C(=O)CC(Cc3ccccc3)C2=O)c1 (stereo unspecified) | 3.2 | -0.3 | -0.1 | 3.6 | -5.2 | -17.8
FC(F)Sc1nc(-c2ccccc2)c(-c2ccccc2)n1C(F)F | 0.9 | 24.0 | 0.1 | 18.1* | 14.7 | -1.2
O=C(Nc1ccc2c(c1)oc1ccccc12)c1cccnc1 | -4.3 | . | 1.1 | 16.9* | -2.4 | 4.5
CCN=C1NC(c2cccc(Cl)c2)C(C(=O)OC)=C(C)N1Cc1ccccc1C(F)(F)F (stereo unspecified) | -11.6 | . | . | . | -13.7 | .
Cc1ccc(-n2c(N)c(S(=O)(=O)c3ccccc3)c3nc4ccccc4nc32)cc1 | -11.3 | -0.3 | -0.2 | -2.9 | -2.8 | 0.2
CCOc1ccc(-n2c(SCC(=O)Nc3ccc(S(=O)(=O)Nc4cc(C)nc(C)n4)cc3)nnc2-c2cccc(C)c2)cc1 | 1.7 | . | . | . | -1.4 | .
SMILES | GC-B act | Hep lipid drop | aDG glyco up | GRIN3A LBD mod | NPR1 activator | GASC-1 inh
C[C@H](CO)N1C[C@H](C)[C@@H](CN(C)S(=O)(=O)c2cccc(F)c2)Oc2ncc(Br)cc2C1=O | 5.6 | . | 0.0 | . | 1.1 | .
CCN(c1ccccc1)S(=O)(=O)c1cccc(C(=O)NCC2(N(C)C)CCCCC2)c1 | -5.9 | . | 0.2 | 24.8* | -1.2 | -5.6
CSc1nnc2c3cc(F)ccc3n(Cc3ccccc3)c2n1 | -1.4 | 1.1 | 0.0 | 38.9* | -0.2 | -9.4
COc1ccc2c(c1OC)C(CC(C)=O)N1CCc3cc4c(cc3C1C2=O)OCO4 (stereo unspecified) | 2.4 | . | -0.1 | . | -4.4 | .
Cc1cccc(S(=O)(=O)N(CC(=O)Nc2ccccc2C)Cc2ccco2)c1 | 0.6 | -6.8 | -0.1 | 11.0* | -0.1 | 72.5
O=C(Nc1ccc(Cn2cccn2)cc1)c1ccc(COc2ccccc2Br)cc1 | -3.0 | . | 1.3 | 30.4* | 23.0 | 1.8
CC1CCc2c(sc(/N=C/c3ccco3)c2C(N)=O)C1 (stereo unspecified) | -2.9 | 0.8 | -0.3 | -1.0 | -2.9 | -1.1
Cc1[nH]c2ccccc2c1/C=N/Nc1ccc([N+](=O)[O-])cc1S(=O)(=O)Nc1ccc(Cl)cc1 | -5.6 | -6.7 | 0.6 | 9.3 | -3.0 | 21.2
CCCNc1c(NS(=O)(=O)c2ccc(NC(=O)CC)cc2)c(=O)oc2ccccc12 | 5.8 | 4.3 | 6.5* | -5.3 | -3.7 | -5.6
Cc1cc2ncc(S(=O)(=O)C(C)(C)C)c(N)n2n1 | -3.0 | . | -0.4 | 0.1 | -0.5 | 0.9
Cc1cc(=O)oc2cc(OCCSCCN3CCCC3)ccc12 | -19.5 | 3.8 | -0.1 | 12.5* | -16.6 | -7.8
Cc1ccc2cc(CN(CC3CCCO3)C(=S)NCc3ccco3)c(=O)[nH]c2c1 (stereo unspecified) | 1.7 | -35.2 | -0.2 | 2.1 | 2.6 | -3.8
COc1ccc(C(=O)/C=C/C(=O)N(Cc2ccccc2)C(C(=O)NC2CCCCC2)c2ccncc2)c(O)c1 (stereo unspecified) | -4.9 | -58.3 | 0.1 | 17.4* | 3.4 | -4.0
C=C(C)Cn1c(SCC(=O)N/N=C(\C)c2ccc([N+](=O)[O-])cc2)nnc1-c1ccc(Br)cc1 | -9.9 | . | . | . | -11.2 | .
Fc1cc(F)c2nc(Nc3nc4cc5c(cc4s3)OCO5)sc2c1 | -2.1 | -17.8 | 0.2 | 15.8* | 4.9 | -8.5
CCn1c(/N=C/c2ccccc2NS(=O)(=O)c2ccc(C)cc2)nc2ccccc21 | . | -3.8 | 1.4 | 12.6* | . | -3.6
COC(=O)CSc1nnc(-c2cc(-c3ccccc3)n[nH]2)n1N | -5.8 | . | . | . | 2.6 | .
O=C1CC(NS(=O)(=O)c2ccccc2F)CN1c1ccc2c(c1)OCCO2 (stereo unspecified) | 5.5 | . | -0.1 | 2.8 | 4.5 | -10.1
O=C1C=CC(=Nc2ccc3c(c2)Cc2cc(F)ccc2-3)O1 | 35.3* | . | 0.1 | 22.9* | 33.1 | .
Cc1ccc(-n2c(SCC(=O)Nc3ccc(Oc4ccccc4)cc3)nnc2-c2ccco2)cc1 | -8.0 | . | . | . | -1.8 | .
COc1cc(/C=N/NC(=O)c2nnn(-c3nonc3N)c2C(C)C)ccc1OCc1ccc(F)cc1 | 5.8 | 11.6 | 3.3 | 31.2* | 3.6 | 10.5
